Source: PubChem BioAssay
Active and inactive are the calls of the source.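 How the source made its calls, unless noted: active means inhibition of the reporter signal at or above 50%; inactive means inhibition below 50%.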

Legend:
[1] = inhibitors of TNFa-induced NFkB p65 translocation, primary screen, imaging, HUVEC, MLSMR starter and 10KST1 sets (AID 438;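 active means inhibition above 20% together with a positive visual image hit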;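 further: compound added about 3h40 before a 20 min TNFalpha stimulation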;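 on inhibition: signal is the nuclear over cytoplasmic p65 intensity ratio per well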); conditions: HUVEC TNFa-induced p65 nuclear translocation; cell count: measured here: nuclei count (cytotoxicity indicator), at 2.08 µM; inhibition: at 2 µM, stronger effect = higher value, 0% TNFa-plus-vehicle, 100% no-TNFa wells
[2] = inhibitors of mutant huntingtin aggregation, primary screen, imaging, exon1htt(103Q)mCFP cells, high-content imaging (AID 483;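 active means visual image review flags a hit and inhibition of aggregation exceeds 20%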;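 further: compound exposure lasted 3 days before fixation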;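 on nuclei count: percent of the per-plate median nuclei count of sample wells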); conditions: exon1htt(103Q)mCFP cell line, aggregate imaging, at 2 µM; inhibition of aggregation: stronger effect = higher value; nuclei count: measured here: cell count, toxicity
[3] = inhibitors of E-selectin induction by TNFa, primary screen, imaging, HUVEC, immunofluorescence, MLSMR starter and 10KST1 sets (AID 487;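 active means visually confirmed hit in the image check and inhibition above 20%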;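 on inhibition: signal is fraction of cell area covered by stained E-selectin grains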;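 on nuclei count: 100% = median nuclei count of all wells on the same plate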); conditions: HUVEC TNFalpha-induced E-selectin immunofluorescence imaging, at 2 µM; inhibition: stronger effect = higher value; nuclei count: measured here: cell number, toxicity
[4] = biological target: Voltage-gated potassium channel subunit beta-2 (Rattus norvegicus) (UniProt P62483); assay: KvBeta enzyme negative modulators, primary screen, biochemical, NADPH fluorescence (AID 622;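 active means fluorescence slope higher than the sample average by over 3 SD, cut at about -0.22 in these data, passing the limit was not always enough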;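 further: slope of raw intensity against log time taken from 70 to 1610 s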); conditions: recombinant KvBeta, 4-cyanobenzaldehyde reduction, at 10 µM, stronger effect = higher value
[5] = biological target: Voltage-gated potassium channel subunit beta-2 (Rattus norvegicus) (UniProt P62483); assay: KvBeta positive modulators, primary screen, biochemical, NADPH fluorescence (AID 623;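 active means NADPH fluorescence slope more negative than the mean of all samples by about 3 SD, 99.7% confidence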;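 further: fluorescence intensity change per second fitted from 20 to 320 s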); conditions: Recombinant KvBeta, NADPH fluorescence decrease slope, 10 min; at 10 µM; stronger effect = lower value
[6] = biological target: Muscarinic acetylcholine receptor M4 (Homo sapiens) (UniProt P08173); assay: compounds altering M4/GIRK thallium flux, either direction, primary screen, M4 allosteric agonist project, cell-based, HEK293 M4/GIRK, BTC-AM (AID 625;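 active means fluorescence slope after compound addition differing from the mean of all tested samples at 99.7% confidence, mostly higher but some lower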;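 further: thallium influx through GIRK channels coupled to M4 in HEK293 cells with BTC-AM dye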); conditions: at 10 µM, actives lie on both sides
Procedure, shortened: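 Material: M4/GIRK1/GIRK2 stable HEK293 cell line. Medium: pH 7.3 thallium assay buffer. Dosing: single compound concentration, 10 µM final. Schedule: 1 h dye loading, 2 min kinetic read. Measured by: kinetic fluorescence with BTC-AM dye. Read-out: post-addition slope, 15–24 s, of baseline-normalized fluorescence. Benchmarks: carbachol and DMSO controls.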

[7] = inhibitors of Sendai virus-induced IRF3 signaling, primary screen, TLR/RLR signaling modifier project, cell-based, Sendai virus stimulus, luciferase, 10K MLSCN set (AID 602276;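 active means inhibition at or above 50% at 10 µM; inactive means inhibition below 50%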;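 further: firefly luciferase from ISG56 promoter only with Renilla not read in this screen; 0% = Sendai virus plus DMSO and 100% = medium plus DMSO without virus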); conditions: HEK293 RL24 IRF3 luciferase reporter, at 10 µM, stronger effect = higher value
[8] = inhibitors of poly I:C-induced TLR3 signaling, primary screen, cell-based, poly I:C stimulus, luciferase, 10K MLSCN set (AID 602277); conditions: HEK293-TLR3 RL24 IRF3 luciferase reporter, at 10 µM, stronger effect = higher value

Sequence of Voltage-gated potassium channel subunit beta-2 (Rattus norvegicus) (P62483 whole entry, looked up): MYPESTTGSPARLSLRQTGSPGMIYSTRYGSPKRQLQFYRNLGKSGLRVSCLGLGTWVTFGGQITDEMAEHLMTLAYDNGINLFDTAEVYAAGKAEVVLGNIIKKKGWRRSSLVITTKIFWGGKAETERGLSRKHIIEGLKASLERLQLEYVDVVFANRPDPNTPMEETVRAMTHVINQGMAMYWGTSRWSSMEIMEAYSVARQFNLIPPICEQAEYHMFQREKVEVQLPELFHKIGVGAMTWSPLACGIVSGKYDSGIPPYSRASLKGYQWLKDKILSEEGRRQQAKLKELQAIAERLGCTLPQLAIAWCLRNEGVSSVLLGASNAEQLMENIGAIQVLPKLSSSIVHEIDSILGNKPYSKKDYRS
Sequence of Muscarinic acetylcholine receptor M4 (Homo sapiens) (P08173 whole entry, looked up): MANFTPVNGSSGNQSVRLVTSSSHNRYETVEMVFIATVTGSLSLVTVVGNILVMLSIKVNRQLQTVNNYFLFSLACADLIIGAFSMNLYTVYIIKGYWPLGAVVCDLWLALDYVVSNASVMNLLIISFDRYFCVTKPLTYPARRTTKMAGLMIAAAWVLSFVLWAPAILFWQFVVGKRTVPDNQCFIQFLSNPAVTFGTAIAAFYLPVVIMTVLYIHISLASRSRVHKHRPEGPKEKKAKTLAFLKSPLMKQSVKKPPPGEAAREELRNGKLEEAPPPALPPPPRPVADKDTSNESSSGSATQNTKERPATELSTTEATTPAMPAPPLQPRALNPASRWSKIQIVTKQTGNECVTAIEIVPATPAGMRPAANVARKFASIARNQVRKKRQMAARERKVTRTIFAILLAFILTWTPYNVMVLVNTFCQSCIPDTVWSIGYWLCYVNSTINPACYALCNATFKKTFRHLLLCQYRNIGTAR

Row | Structure (SMILES) | cell count [1] | inhibition [1] | inhibition of aggregation [2] | nuclei count [2] | inhibition [3] | nuclei count [3] | fluorescence slope [4] | NADPH fluorescence slope [5] | fluorescence slope [6] | inhibition [7] | inhibition [8]
1 | O=C(O)c1cnn2c1NC(c1ccc(F)cc1)CC2C(F)(F)F (stereo not given) | 613 | 10.2% (inactive) | -6.3% (inactive) | 99.2% | -85.7% (inactive) | 116% | -0.472 (inactive) | -4.5e-05 (inactive) | 0.00543 (inactive) | 10.7% (inactive) | 1.93% (inactive)
2 | CCn1c(SCC(=O)N2CCCc3ccccc32)nnc1-c1cccs1 | 697 | 1.4% (inactive) | 4.3% (inactive) | 98.7% | -172% (inactive) | 129% | -0.531 (inactive) | -2.4e-05 (inactive) | 0.00467 (inactive) | 14% (inactive) | 13.4% (inactive)
3 | CC(C)CCNC(=O)NC(=O)CN1C(=O)NC2(CCCCC2)C1=O | 560 | -14.9% (inactive) | 13.2% (inactive) | 106% | -209% (inactive) | 87% | -0.498 (inactive) | 7.2e-05 (inactive) | 0.00636 (inactive) | -8.08% (inactive) | -2.49% (inactive)
4 | COc1ccccc1-c1noc(-c2ccco2)n1 | 691 | 7.2% (inactive) | 16.8% (inactive) | 82.3% | 6% (inactive) | 101% | -0.554 (inactive) | -4.8e-05 (inactive) | 0.00616 (inactive) | -44.2% (inactive) | -96.7% (inactive)
5 | C#CCN1C(=O)C(O)(CC(=O)c2cccc(OC)c2)c2ccccc21 (stereo not given) | 429 | 1.2% (inactive) | -0.5% (inactive) | 96.2% | -130% (inactive) | 163% | -0.337 (inactive) | -6.5e-05 (inactive) | 0.00596 (inactive) | 10.4% (inactive) | 14.1% (inactive)
6 | CCC(=O)/C=C1\Sc2ccc(OC)cc2N1CCO | 626 | 2.4% (inactive) | -1.7% (inactive) | 93.6% | -28.2% (inactive) | 85.1% | -0.577 (inactive) | -3.8e-05 (inactive) | 0.0067 (inactive) | 21.2% (inactive) | 9.17% (inactive)
7 | CCC(C)C(NC(=O)C1CCC(C)CC1)C(=O)NCc1cccnc1 (stereo not given) | 320 | -13.1% (inactive) | 1.5% (inactive) | 103% | 22.9% (inactive) | 102% | -0.325 (inactive) | -5.6e-05 (inactive) | 0.00576 (inactive) | 12.4% (inactive) | 4.61% (inactive)
8 | CCNC(=O)N1c2ccc(OCC)cc2C(C)=CC1(C)C | 599 | 2.5% (inactive) | 37.2% (inactive) | 94.1% | -34% (inactive) | 102% | -0.588 (inactive) | -3e-05 (inactive) | 0.00404 (inactive) | -6.26% (inactive) | 4.09% (inactive)
9 | CCOC(=O)c1[nH]c2ccc(F)cc2c1NC(=O)C(C)N1CCc2cc(OC)c(OC)cc2C1 (stereo not given) | 436 | 0.5% (inactive) | 15.1% (inactive) | 76.9% | 42.5% (inactive) | 96% | -0.574 (inactive) | -3.4e-05 (inactive) | 0.00265 (inactive) | -0.796% (inactive) | 35.3% (inactive)
10 | COc1ccccc1-c1nc(C(F)(F)F)c(OC)o1 | 469 | -3.3% (inactive) | -0.2% (inactive) | 120% | -126% (inactive) | 215% | -0.423 (inactive) | -9.3e-07 (inactive) | 0.00491 (inactive) | 21.1% (inactive) | 11.8% (inactive)
